Consider two compounds from ChEMBL document CHEMBL4261550, “Triazolopyrimidines identified as reversible myeloperoxidase inhibitors” (Medchemcomm, 2017).

Calls of active or inactive are those of the source. No cut-off for these calls is given here. A value given as a limit tells only on which side of the number the result lay.

Series [1] deals with T1, Myeloperoxidase (Homo sapiens) (UniProt P05164).
T1 sequence (whole entry): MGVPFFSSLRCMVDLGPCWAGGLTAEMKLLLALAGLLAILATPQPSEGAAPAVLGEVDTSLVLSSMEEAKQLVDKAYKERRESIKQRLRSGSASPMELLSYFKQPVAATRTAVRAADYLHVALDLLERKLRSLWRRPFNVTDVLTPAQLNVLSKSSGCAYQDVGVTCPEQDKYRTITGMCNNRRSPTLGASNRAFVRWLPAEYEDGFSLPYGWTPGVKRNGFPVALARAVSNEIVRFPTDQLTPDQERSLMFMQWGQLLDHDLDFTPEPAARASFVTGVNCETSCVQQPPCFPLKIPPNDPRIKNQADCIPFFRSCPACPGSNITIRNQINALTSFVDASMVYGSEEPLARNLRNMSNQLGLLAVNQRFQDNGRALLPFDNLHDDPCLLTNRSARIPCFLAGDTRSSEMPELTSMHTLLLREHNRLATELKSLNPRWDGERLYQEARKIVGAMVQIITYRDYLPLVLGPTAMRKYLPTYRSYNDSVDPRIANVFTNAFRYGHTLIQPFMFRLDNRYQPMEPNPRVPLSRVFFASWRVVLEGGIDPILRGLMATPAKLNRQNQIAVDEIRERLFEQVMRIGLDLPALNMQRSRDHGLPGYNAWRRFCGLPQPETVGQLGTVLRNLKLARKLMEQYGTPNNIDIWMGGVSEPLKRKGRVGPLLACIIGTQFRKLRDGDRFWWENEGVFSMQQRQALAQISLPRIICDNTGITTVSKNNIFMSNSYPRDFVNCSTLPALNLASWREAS
The series can be described thus: Inhibition of human MPO assessed as reduction in enzyme-mediated chlorination by measuring reduction in HOCl formation at 10 uM preincubated for 10 mins followed by H2O2/NaCl addition and measured at 30 secs time interval for 5 mins by APF dye based fluorescence assay relative to control. The procedure, abridged:
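HTS APF chlorination, 1536-well: 1.75 nM human MPO with 20 μM H2O2 final, compound 10 μM final, preincubated 10 min; APF reagent added, fluorescence 485/535 nm read every 30 s for 5 min; slope normalized to DMSO (0%) and no-MPO wells (100% inhibition).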

Series [2] is described as follows: Hypochlorus scavenging activity at 10 uM in presence of sodium hypochlorite after 15 mins by APF dye based fluorescence assay relative to control. It counts as functional. Put shortly: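 NaOCl-scavenger counterscreen in 1536-well format: 50 μM NaOCl in place of MPO with APF reagent, compound 10 μM final; fluorescence intensity read after 15 min incubation; ≥20% loss of fluorescence flagged as interference.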

In series [3] the target is T2, Myeloperoxidase (Homo sapiens, UniProt P05164).
T2 sequence (P05164 whole entry): T1 sequence (whole entry)
The series can be described thus: Inhibition of human MPO assessed as reduction in enzyme-mediated chlorination by measuring reduction in HOCl formation preincubated for 10 mins followed by H2O2/NaCl addition and measured at 30 secs time interval for 5 mins by APF dye based fluorescence assay.

For series [4], the target named is T2, Myeloperoxidase. The series can be described thus: Inhibition of human MPO assessed as reduction in enzyme-mediated chlorination by measuring reduction in HOCl formation in presence of H2O2/NaCl measured at 30 secs time interval for 5 mins by APF dye based fluorescence assay.
Series [5] addresses T2, Myeloperoxidase. Description: Inhibition of human MPO peroxidase activity in presence of H2O2 measured at 30 secs time interval for 5 mins by amplex red reagent based fluorescence assay.
Series [6] is described as follows: Redox activity assessed as conversion of resazurin reagent to resorufin at 10 uM after 30 mins by fluorescence assay relative to control. It counts as physicochemical. To be noted: 0.5 h. The procedure, abridged: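 Redox counterscreen: compound 10 μM final incubated with 5 μM resazurin reagent (final) 30 min; fluorescence intensity read; normalized to a reactive styrylpyrimidotriazinedione standard at 10 μM as 100%.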

For series [7], the target named is Lactoperoxidase (Homo sapiens, UniProt P22079). Description: Inhibition of recombinant human LPO isoform-1 (26 to 712 residues) expressed in baculovirus infected insect cells assessed as reduction in H2O2-catalyzed 3,5-iodo tyrosine formation using 3-iodotyrosine and potassium iodide preincubated for 10 mins followed by 3,5-iodo tyrosine/potassium iodide/H2O2 addition and measured after 15 mins. The procedure, abridged:
(§1)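 LPO isoform 1 residues 26–712, baculovirus/T. ni expressed, purified by cation exchange, hydrophobic interaction and size exclusion; 2.0 nM in 100 mM KPi pH 7.4, 10 min rt preincubation with inhibitor; then 400 μM KI/240 μM 3-iodotyrosine mix and 20 μM H2O2 (added solutions); 3,5-iodotyrosine formation monitored.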

The target in series [8] is MPO, mouse (Mus musculus, UniProt P11247). The series can be described thus: Inhibition of mouse C-terminal His10 tagged MPO (Met16 to Thr718 residues) assessed as reduction in enzyme-mediated chlorination by measuring reduction in HOCl formation preincubated for 10 mins followed by H2O2/NaCl addition and measured at 30 secs time interval for 5 mins by APF dye based fluorescence assay.

In series [9] the target is T1, Myeloperoxidase (Homo sapiens). The series can be described thus: Substrate activity at human MPO assessed as reversion of enzyme to resting state at 40 uM in presence of H2O2 by stopped flow assay. Put shortly: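 Stopped-flow at 25 °C: syringe 1 with 2 μM MPO and 5 μM H2O2 in phosphate buffer, syringe 2 with inhibitor and 5 μM H2O2; equal volumes rapidly mixed, spectra acquired in PDA mode to follow several MPO species; representative of numerous replicates.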

For series [10], the species on record is Homo sapiens. The series can be described thus: Selectivity ratio of IC50 for recombinant human C-terminal His6-tagged TPO (15 to 839 residues) expressed in baculovirus infected insect cells to IC50 for human MPO. Put shortly:
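TPO residues 15–839 with C-terminal His6, baculovirus/T. ni expressed, purified by Ni affinity, anion exchange and size exclusion; 4.0 nM in 100 mM KPi pH 7.4, 10 min rt preincubation with inhibitor; then 400 μM KI/240 μM 3-iodotyrosine mix and 20 μM H2O2 (added solutions); 3,5-iodotyrosine formation monitored.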

The species entered for series [11] is Homo sapiens. Description: Selectivity ratio of IC50 for recombinant human LPO isoform-1 (26 to 712 residues) expressed in baculovirus infected insect cells to IC50 for human MPO. Put shortly:
as §1

Series [12] in a line: Protein binding in human plasma. It counts as ADME, cell-free. The note with it: read-out: PPB.
Series [13] can be described thus: Ratio of plasma concentration in PMA-stimulated C57BL6 mouse neutrophil degranulation model at 30 mg/kg, po after 20 mins to in vitro IC50 for MPO in PMA-stimulated human neutrophils. To be noted: in vivo. It counts as ADME, organism-based.

MPO, mouse, sequence (P11247 whole entry, looked up): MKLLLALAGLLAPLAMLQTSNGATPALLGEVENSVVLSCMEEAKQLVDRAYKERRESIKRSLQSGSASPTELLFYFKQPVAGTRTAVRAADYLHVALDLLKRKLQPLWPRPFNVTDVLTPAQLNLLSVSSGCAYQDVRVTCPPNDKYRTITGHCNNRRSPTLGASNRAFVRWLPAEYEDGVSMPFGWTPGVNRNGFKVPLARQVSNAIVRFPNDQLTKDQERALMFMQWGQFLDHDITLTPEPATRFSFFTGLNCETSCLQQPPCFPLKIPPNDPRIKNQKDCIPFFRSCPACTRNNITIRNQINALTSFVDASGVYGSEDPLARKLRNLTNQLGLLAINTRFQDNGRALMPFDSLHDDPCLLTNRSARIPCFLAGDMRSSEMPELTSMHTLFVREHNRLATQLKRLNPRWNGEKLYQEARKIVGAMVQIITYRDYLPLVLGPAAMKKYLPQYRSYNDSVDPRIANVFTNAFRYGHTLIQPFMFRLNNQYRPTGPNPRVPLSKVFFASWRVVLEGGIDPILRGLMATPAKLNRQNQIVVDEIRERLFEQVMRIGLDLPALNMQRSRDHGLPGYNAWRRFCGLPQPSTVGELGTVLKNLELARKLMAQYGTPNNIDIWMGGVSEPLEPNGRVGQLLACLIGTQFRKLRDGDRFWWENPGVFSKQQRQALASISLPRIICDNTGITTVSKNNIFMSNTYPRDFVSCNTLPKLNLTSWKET
Lactoperoxidase, sequence (P22079 whole entry, the tested form may be a part, canonical isoform): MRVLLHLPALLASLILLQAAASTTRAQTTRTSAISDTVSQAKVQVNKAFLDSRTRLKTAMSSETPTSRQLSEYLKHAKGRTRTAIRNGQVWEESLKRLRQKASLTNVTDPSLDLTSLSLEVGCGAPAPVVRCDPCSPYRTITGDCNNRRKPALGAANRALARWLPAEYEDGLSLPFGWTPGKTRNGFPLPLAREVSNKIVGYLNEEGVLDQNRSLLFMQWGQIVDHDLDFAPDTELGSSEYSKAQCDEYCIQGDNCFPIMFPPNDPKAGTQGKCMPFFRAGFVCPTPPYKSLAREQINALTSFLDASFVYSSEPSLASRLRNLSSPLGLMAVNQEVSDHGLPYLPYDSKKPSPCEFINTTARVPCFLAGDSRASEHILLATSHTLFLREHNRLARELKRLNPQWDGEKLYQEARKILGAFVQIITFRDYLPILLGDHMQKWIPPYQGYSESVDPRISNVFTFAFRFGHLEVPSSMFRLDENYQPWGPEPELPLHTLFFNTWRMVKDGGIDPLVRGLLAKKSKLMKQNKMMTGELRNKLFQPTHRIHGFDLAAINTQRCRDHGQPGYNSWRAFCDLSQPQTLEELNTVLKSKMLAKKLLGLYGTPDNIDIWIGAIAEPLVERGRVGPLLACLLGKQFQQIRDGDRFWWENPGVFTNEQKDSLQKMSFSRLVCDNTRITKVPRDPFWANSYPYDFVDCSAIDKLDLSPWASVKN

For `Nc1nc(OCc2ccccc2)c2[nH]nnc2n1`, the inhibition in series [1] stood at 30%. For the same compound, the Activity in series [2] is less than 20%; in series [6] it was “Not Active”. Moreover, the half-inhibitory concentration (IC50) was 110 nM in series [3]; 84 nM in series [4]; 110 nM in series [5]; greater than 30000 nM in series [7]; 81 nM in series [8]. In addition, the result in series [9] was inactive. Moreover, the Ratio IC50 in series [10] and in series [11] was greater than 10 throughout. Also, the fraction unbound in series [12] came to 0.01. In series [13], the Ratio is on record as 36.
With `Nc1ccc(Oc2cc(Cl)c(Cl)cc2Cl)cn1`, the inhibition in [1] was 30%. In addition, the values for the Activity in [2] and in series [6] were less than 20% and “Not Active”, respectively. The half-maximal inhibitory concentration (IC50) was found to be 360 nM in series [3]; 320 nM in series [4]; 840 nM in series [5]; 13000 nM in [7]; 230 nM in [8]. The outcome in series [9] was Active. Also, the Ratio IC50 in [10] and in series [11] was greater than 10 throughout.

A word on the inhibition: it is the drop in the measured response relative to a control, in per cent. The term IC50 denotes the concentration needed to halve the response being measured.
